Data published in ChEMBL document CHEMBL4513216, “Probing the Open Global Health Chemical Diversity Library for Multistage-Active Starting Points for Next-Generation Antimalarials” (ACS Infect Dis, 2020).

Assay: Toxicity liver stage against HepG2, at 10uM
Format: cell-based
Set-up: test concentration 10 uM, cell line HepG2-A16-CD81EGFP
Conditions: human, HepG2-A16-CD81EGFP cells; read-out: INHIBITION
Summary of the method: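 Uninfected HepG2-A16-CD81EGFP cells, 3 × 10^3 per well, 1536-well, plated on prespotted compound at 10 μM final, parasite-free screening media added to match infected plates; puromycin 10 μM positive, DMSO 0.5% negative; run in parallel with 48 h PbLuc assay at 37 °C, 5% CO2; viability by CellTiter-Glo luminescence, normalized to controls.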

Row | Structure (SMILES) | cytotoxicity at 10 µM [%]
1 | CN1C(=O)CO[C@H](c2ccc(NC(=O)Nc3ccccc3)cc2)[C@H]1CO | -1.63
2 | CO[C@H]1COCCN(Cc2c[nH]c3ccccc23)C1 | 4.65
3 | CCC(=O)Nc1ccccc1Sc1nc(Br)nn1C | 3.28
4 | O=C(NCCOCCO)c1cccnc1Oc1ccc(Cl)cc1 | 1.38
5 | COc1ccccc1CN1CC(O)CN(C(=O)OCC(C)C)CC1=O (centres undefined) | -6.19
6 | COc1ccc(S(=O)(=O)NCCC(O)c2ccccc2)c(C)c1 (centres undefined) | 0.174
7 | O=C(c1ccc[nH]1)N1Cc2nccn2CC(COc2cccnc2)C1 (centres undefined) | 18.1
8 | O=C(c1cccc(F)c1)N1CCc2ncc(Cn3cccn3)n2CC1 | 2.05
9 | COc1ccc(C2SCC(=O)Nc3ccsc32)cc1OC (centres undefined) | -0.898
10 | CCOC(=O)N1CCN(c2nc(N3CCCC3)c3ccccc3n2)CC1 | -5.31
11 | Cc1cc(SCC(N)=O)nc(-c2cccc(F)c2)n1 | -1.9
12 | CS(=O)(=O)N1CC[C@]2(C[C@@H](OCC3CCC3)CO2)C1 | -6.66
13 | Cn1cc(-c2ncnc3c2CCN(C(=O)N2CCOCC2)CC3)cn1 | -11.3
14 | CC(C)N(C)C(=O)C1=NOC2(CCN(C(=O)c3ccncc3)C2)C1 (centres undefined) | -0.237
15 | CCn1cc(C(=O)NCc2ccc3c(c2)OCO3)c(C)n1 | 9.9
16 | Cc1ccc(Cn2nc(C)c3c(C(=O)O)c(Cl)c(C)nc32)cc1 | 5.53
17 | COCCCNc1cc(C)nn2cnnc12 | 6
18 | Cc1nn(C)c2c(=O)n(C(C)C)c(NCC3CCCO3)nc12 (centres undefined) | 13.9
19 | Cc1cc2c(=O)n(CC(=O)N3CCn4cccc4C3C(C)C)cnc2s1 (centres undefined) | 3.77
20 | COCC(=O)NCc1cnc(C)nc1-c1cn(C)c2ccc(OC)cc12 | 11.9
21 | COCCNc1ncc(-c2cccc(OC)c2)c(-c2nccn2C)n1 | 7.49

Row | Structure (SMILES) | cytotoxicity at 10 µM [%]
22 | CNc1cnc(CC2COCCN(Cc3cccc(C)n3)C2)cn1 (centres undefined) | 8
23 | CNC(=O)C1CN(C(C)C)CCN1c1nc(C)cc(C)n1 (centres undefined) | -10.4
24 | c1ccc(CN2CCCC[C@H]3CN(c4ncccn4)C[C@H]32)cc1 | -3.81
25 | CCn1cc(CNCC(c2ccc(Cl)cc2)n2cccn2)cn1 (centres undefined) | 6.67
26 | CCOC(=O)CCCc1ccc2c(c1)CC(=O)N2 | 1.23
27 | CN1CCC(N(Cc2ccccc2)C(=O)c2ccn3ccnc3c2)CC1 | 5.63
28 | CC1COc2ccccc2N1C(=O)CCc1cscn1 (centres undefined) | 1.88
29 | CN(Cc1cc2ccccc2o1)S(C)(=O)=O | 1.66
30 | CCS(=O)(=O)Cc1csc(-c2ccc(S(C)(=O)=O)cc2)n1 | 8.8
31 | CC1CN(C(=O)C2(c3cccc(F)c3)CCOCC2)CCO1 (centres undefined) | 4.89
32 | COc1ccc2c(c1)CCCN2C(=O)CN1CCOC(CN(C)C)C1 (centres undefined) | -2.93
33 | CCCc1cc(C(=O)NCCCC(=O)N2Cc3ccccc3C2)[nH]n1 | 8.81
34 | CCc1cc(CNC(=O)N(C2CC2)C(C)c2ccco2)on1 (centres undefined) | -0.335
35 | O=C(NCc1ccccn1)NCC(c1ccco1)N1CCCC1 (centres undefined) | -2.56
36 | O=C1OCCN1CCS(=O)(=O)c1cccc(Cl)c1 | -0.82
37 | CCOc1cccc(COC(=O)c2cscn2)n1 | -0.262
38 | N#Cc1nccnc1NC1CCN(c2ccccc2Br)C1 (centres undefined) | 3.92
39 | Cc1nc2ccccc2n(Cc2nnnn2C2CC2)c1=O | -10.3
40 | Cc1ncc(CN(C)Cn2nc(-c3ccccc3)oc2=O)s1 | -2.81
41 | C1CCN(CCOC2CCNCC2)CC1 | 6.88
42 | O=C(NCCC(=O)N1CCCC1)c1cccnc1 | 11

Row | Structure (SMILES) | cytotoxicity at 10 µM [%]
43 | Cc1ccc2c(c1)OCCCC2NCc1nccn1Cc1ccccc1 (centres undefined) | -9.4
44 | O=S(=O)(NCc1ccc(S(=O)(=O)N2CCCC2)s1)c1cc(Cl)ccc1Cl | -43.4
45 | NC(=O)NC(CC(=O)N1CCc2sccc2C1)c1ccccc1F (centres undefined) | 3.5
46 | Cn1ncc2c1CCCC2NCc1cccnc1 (centres undefined) | 0.999
47 | CC(=O)N1CCCN(C(=O)NCCCNS(C)(=O)=O)CC1 | -10.3
48 | Cc1noc(COCC(=O)Nc2ncccc2Br)n1 | 2.13
49 | CCSc1ccc(C(=O)Nc2c(C)nn(C(C)C)c2C)cn1 | -24.4
50 | CC(CN1CCN(C)CC1)NC(=O)c1cc(Cl)c2c(c1)OCO2 (centres undefined) | -14
51 | CS(=O)(=O)N1CCC2(CC1)CC(CC(=O)NCC1CC1)c1ccccc12 (centres undefined) | 7.65
52 | CCCc1cc(C(=O)N(CC)Cc2ccncc2)[nH]n1 | -6.52
53 | CCN(CC)C(=O)C1CCCN(c2ncnc3oc(C)nc23)C1 (centres undefined) | 1.61
54 | Cc1cccc(C(C(=O)NCc2cc(C)[nH]n2)N(C)C)c1 (centres undefined) | -3.07
55 | O=C(O)c1cc(N2C[C@H](NC(=O)C3CCOCC3)[C@@H](C3CC3)C2)ccn1 | -4.23
56 | CCCSCC(=O)N1CCCC2(CCC(=O)N(CCc3c[nH]cn3)C2)C1 (centres undefined) | -0.0682
57 | Cc1nc[nH]c1C(=O)N1CCCC2(CN(C)C(=O)O2)C1 (centres undefined) | 1.2
58 | COc1cccc(CCC2CCCN(C(=O)C3=NN(C)C(=O)CC3)C2)c1 (centres undefined) | -2.06
59 | CC(=O)c1cc(CC(=O)NCc2c(F)cccc2F)cs1 | -8.51
60 | CCCN(C)C(=O)c1ccc2c(c1)[nH]c(=O)n2CCOCC | -30.6
61 | Cc1ccc(OC2(C(=O)O)CCN(C(=O)c3ccc(F)cc3)CC2)cn1 | -18.1
62 | O=C(N[C@@H]1CCNC[C@H]1O)c1ccc(F)c(Cl)c1 | -11.1
63 | COC(=O)Nc1ccc(CNc2cncc(-n3cccn3)n2)cc1 | -5.78

Row | Structure (SMILES) | cytotoxicity at 10 µM [%]
64 | CCc1c(C(=O)N2CCNC(=O)C2)cnn1C(C)(C)C | -20.3
65 | CCN1CCOC(CNCc2ccc(OCc3ccccn3)cc2)C1 (centres undefined) | -7.83
66 | O=C(NCC1CCOC1)Nc1ccc(Oc2ccc(F)cc2)nc1 (centres undefined) | -13.7
67 | O=C(CCc1ccc(-c2ccccc2)[nH]1)N1CCCC(n2ccnc2)C1 (centres undefined) | -15.7
68 | CC(C)(C)c1cc(NC(=O)CN2CCC(N3CCNC3=O)CC2)on1 | -2.05
69 | Cc1cnn(CC2CCCN2C(=O)c2ccc(Cl)cc2F)c1 (centres undefined) | -19
70 | CCn1ccnc1CN1CCCN(C(=O)Cc2ccc(C)cc2)CC1 | -7.29
71 | CCN(Cc1cccc(F)c1)Cc1nc2c(cnn2C)c(=O)[nH]1 | 3.71
72 | CC(=O)N(Cc1ncc(C)o1)C1CCN(Cc2ccon2)C1 (centres undefined) | -9.03
73 | CC(C)c1noc(CCC(=O)NCC2CCOC2)n1 (centres undefined) | 4.57
74 | Cc1cnc(CN(C)C2CCN(Cc3ccccc3C#N)C2)o1 (centres undefined) | 1.08
75 | COCCc1noc(CN2CCCC2c2c(C)nn(C)c2C)n1 (centres undefined) | -5.73
76 | FC(F)(F)Cn1ccnc1CN1CCOC(Cn2cccn2)C1 (centres undefined) | 0.0962
77 | Cc1nn(C)c(Cl)c1C1CCCN1CC(=O)NCc1ccccn1 (centres undefined) | -2.07
78 | CC(C)c1nnc(NC(=O)NCc2ccc(CO)c(F)c2)s1 | 6.54
79 | Cc1ccoc1C(=O)N1Cc2c(CN3CCCCC3)nn(C)c2C1 | -1.16
80 | CN(C)C(=O)CO[C@H]1CN(Cc2ccccc2)[C@@H]2CCCO[C@H]12 | -8.1
81 | c1cncc(N2CCCC3(CCN(CC4CCCO4)CC3)C2)c1 (centres undefined) | 5.15
82 | COc1cccc(-c2n[nH]cc2CNC2CCN(C3CC3)CC2)c1 | -3.78
83 | COc1cccc(-n2cc3[nH]c(=O)[nH]n3c2=O)c1 | -6.47
84 | COCCC(=O)NCC1CCC(C(c2ccccn2)N(C)C)CC1 (centres undefined) | 11.5
